Test [1] can be described thus: Cytotoxicity against human multidrug-resistant KBV1 cells in absence of vinblastine after 72 hrs. Conditions: KB-V1, 72 h, read-out: ED50 (the source's name). In kind it is functional. The method in brief:
(§1)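 Cells in media with penicillin, streptomycin, fungizone and NaHCO3, pH 7.1–7.2. Compounds dissolved in DMSO (0.5% v/v final) and tested in triplicate at four concentrations (0.16–20 μg/ml). Incubation 72 h at 37° under 5% CO2. Cells fixed in cold 50% TCA and stained with sulforhodamine B. Bound dye solubilized in 10 mM Tris base, OD read at 515 nm. ED50 taken from averaged % of DMSO-only controls.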

Another test has as its system Col2. Nature of the test: Cytotoxicity against human Col2 cells after 72 hrs. Format: functional. Conditions: Col2, 72 h, read-out: ED50 (the source's name). The method in brief:
as §1

The next test relates to Lu1. Nature of the test: Cytotoxicity against human Lu1 cells after 72 hrs. In kind it is functional. Conditions: Lu1, 72 h, read-out: ED50 (the source's name). The method in brief:
as §1

Test [2] can be described thus: Cytotoxicity against human BC1 cells after 72 hrs. To be noted: BC1, 72 h, read-out: ED50 (the source's name). Format: functional. The essentials: as §1
Test [3] can be described thus: Cytotoxicity against human multidrug-resistant KBV1 cells in presence of vinblastine after 72 hrs. Format: functional. Conditions: KB-V1, 72 h, read-out: ED50 (the source's name).
In another test the test system is ZR-75-1. Nature of the test: Cytotoxicity against human ZR-75-1 cells after 72 hrs. Format: functional. To be noted: ZR-75-1, 72 h, read-out: ED50 (the source's name). The essentials: as §1
A further test concerns KB. The test can be described thus: Cytotoxicity against human KB cells after 72 hrs. Format: functional. Conditions: read-out: ED50 (the source's name). The essentials: as §1
Another test has as its system P388. The test can be described thus: Cytotoxicity against mouse P388 cells after 48 hrs. Format: functional. To be noted: P388, 48 h, read-out: ED50 (the source's name). The method in brief: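 Murine P-388 cells grown in medium without fungizone. Treated in triplicate at four concentrations (0.16–20 μg/ml), DMSO 0.5% v/v final. Incubation 48 h at 37° under 5% CO2. Fixed with 20% TCA, stained with sulforhodamine B, Tris-solubilized OD read at 515 nm. ED50 derived from averaged % of DMSO-only controls.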

The next test concerns SK-MEL-2. Nature of the test: Cytotoxicity against human SK-MEL-2 cells after 72 hrs. Format: functional. To be noted: SK-MEL-2, 72 h, read-out: ED50 (the source's name). The essentials: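 MEL-2 cells kept in a closed container. Treated in triplicate at four concentrations (0.16–20 μg/ml), DMSO 0.5% v/v final. Incubation 72 h at 37° without CO2. Cells fixed with cold 50% TCA, stained with sulforhodamine B, dye solubilized in 10 mM Tris, OD 515 nm. ED50 derived from averaged % of DMSO-only controls.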

Another test deals with LNCaP. Nature of the test: Cytotoxicity against human LNCAP cells after 72 hrs. In kind it is functional. Conditions: read-out: ED50 (the source's name). The method in brief: as §1
For another test, the system named is A-431. Nature of the test: Cytotoxicity against human A431 cells after 72 hrs. Format: functional. To be noted: A-431, 72 h, read-out: ED50 (the source's name). The method in brief:
as §1

Test [4] in a line: Cytotoxicity against human U373 cells after 96 hrs. In kind it is functional, U-373MG ATCC. Conditions: U373 MG, read-out: ED50 (the source's name). The method in brief:
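U373 cells grown in medium without fungizone. Treated in triplicate with four concentrations (0.16–20 μg/ml), DMSO 0.5% v/v final. Incubation 96 h at 37° under 5% CO2. Sulforhodamine B protein stain after cold 50% TCA fixation, OD 515 nm. ED50 derived from averaged % of DMSO-only controls.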

The test system of another test is HT-1080. Nature of the test: Cytotoxicity against human HT1080 cells after 48 hrs. In kind it is functional. Conditions: HT-1080, 48 h, read-out: ED50 (the source's name). The essentials:
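HT-1080 cells exposed in triplicate to four concentrations (0.16–20 μg/ml) of compound from DMSO stock (0.5% v/v final). Incubation 48 h at 37° under 5% CO2. Read-out by cold 50% TCA fixation, sulforhodamine B staining and Tris-solubilized OD at 515 nm. ED50 derived from averaged % of DMSO-only controls.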

Results on four compounds are retold here after ChEMBL document CHEMBL1147378, “Further lupane lactones from Kokoona ochracea” (1993).

Structures are written as SMILES. In brackets after ≈: the same amount, converted by molar mass.

For `CC(=O)OC[C@]1(OC(C)=O)C(=O)O[C@@H]2C[C@]3(C)CC[C@]4(C)[C@@H](CC[C@@H]5[C@@]6(C)CCC(=O)C(C)(C)[C@@H]6CC[C@]54C)[C@@H]3[C@@H]21`, the EC50 is 18.3 µg/mL (≈ 32.1 µM) in [1]; greater than 20 µg/mL with Col2; greater than 20 µg/mL in the test on Lu1; greater than 20 µg/mL in test [2]; 6.7 µg/mL in test [3]; 11.5 µg/mL (≈ 20.1 µM) in the test with ZR-75-1. Moreover, the EC50 is 16.8 µg/mL (≈ 29.4 µM) in the test with KB; 4.8 µg/mL (≈ 8.41 µM) in the test on P388; 6.2 µg/mL (≈ 10.9 µM) in the test on SK-MEL-2; greater than 20 µg/mL in the test on LNCaP; greater than 20 µg/mL with A-431; greater than 20 µg/mL in test [4]. In addition, in the test on HT-1080, the EC50 was greater than 20 µg/mL.
For `CC(=O)OC[C@]1(O)C(=O)O[C@@H]2C[C@]3(C)CC[C@]4(C)[C@@H](CC[C@@H]5[C@@]6(C)CCC(=O)C(C)(C)[C@@H]6CC[C@]54C)[C@@H]3[C@@H]21`, the EC50 in test [1] was 14.6 µg/mL (≈ 27.6 µM); with Col2, greater than 20 µg/mL; in the test on Lu1, greater than 20 µg/mL; in test [2] it was greater than 20 µg/mL; in test [3] it was 11.7 µg/mL; with ZR-75-1, greater than 20 µg/mL. Besides, the EC50 in the test on KB is 16.7 µg/mL (≈ 31.6 µM); with P388, 4.6 µg/mL (≈ 8.7 µM); in the test on SK-MEL-2, 20 µg/mL (≈ 37.8 µM); with LNCaP, greater than 20 µg/mL; in the test on A-431, greater than 20 µg/mL; in test [4], greater than 20 µg/mL. In addition, the EC50 in the test with HT-1080 was greater than 20 µg/mL.
Consider `CC1(C)C(=O)CC[C@]2(C)[C@H]3CC[C@H]4[C@@H]5[C@H]6[C@@H](C[C@]5(C)CC[C@@]4(C)[C@]3(C)CC[C@@H]12)OC(=O)[C@@]6(O)CO` [OCHRACEOLIDE D], for which the EC50 (in test [1]; in the test with Col2; in the test on Lu1; in [2]; in test [3]; in the test with ZR-75-1) was greater than 20 µg/mL each time. Moreover, the EC50 with KB was greater than 20 µg/mL; in the test on P388, greater than 5 µg/mL; with SK-MEL-2 it was greater than 20 µg/mL; with LNCaP, 15.5 µg/mL (≈ 31.8 µM); in the test with A-431, 9.5 µg/mL (≈ 19.5 µM); in [4], 3.9 µg/mL (≈ 8.01 µM). Moreover, the EC50 with HT-1080 was found to be 14.7 µg/mL (≈ 30.2 µM).
With `C=C1C(=O)O[C@@H]2C[C@]3(CO)CC[C@]4(C)[C@@H](CC[C@@H]5[C@@]6(C)CCC(=O)C(C)(C)[C@@H]6CC[C@]54C)[C@@H]3[C@H]12` [OCHRACEOLIDE E], the EC50 in test [1] is greater than 20 µg/mL; in the test on Col2 it was greater than 20 µg/mL; with Lu1, greater than 20 µg/mL; in [2] it was greater than 20 µg/mL; in test [3], greater than 20 µg/mL; in the test on ZR-75-1, 18.8 µg/mL (≈ 40.1 µM). Further, the EC50 was greater than 20 µg/mL with KB; greater than 5 µg/mL with P388; 11.9 µg/mL (≈ 25.4 µM) in the test with SK-MEL-2; greater than 20 µg/mL in the test on LNCaP; greater than 20 µg/mL in the test on A-431; 8.6 µg/mL (≈ 18.3 µM) in test [4]. The EC50 in the test on HT-1080 came out at 12.2 µg/mL (≈ 26 µM).
